Test system: MS2 coat protein
Test: apparent Kd, MS2 coat protein; higher = weaker binding; RNA-MaP array; FMN 200 µM where present
How it was run: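 Designs were transcribed by stalled E. coli RNA polymerase on Illumina sequencing-chip clusters. They were titrated with SNAP-549-labelled MS2 coat protein from 0.7 or 1.5 nM, doubling to 3 µM, in 100 mM Tris-HCl pH 7.5, 80 mM KCl, 4 mM MgCl2, BSA, DTT, yeast tRNA and Tween-20, without and then with constant ligand. The apparent Kd is the median of filtered per-cluster fits after normalisation of green signal to red-channel RNA signal and control-cluster median Fmax.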

[1] = designed as: OFF switch for flavin mononucleotide, no ligand
[2] = ligand present: flavin mononucleotide, designed as: OFF switch for flavin mononucleotide
[3] = designed as: ON switch for flavin mononucleotide, no ligand
[4] = ligand present: flavin mononucleotide, designed as: ON switch for flavin mononucleotide

Sequence	apparent Kd [1] [nM]	apparent Kd [2] [nM]	apparent Kd [3] [nM]	apparent Kd [4] [nM]
CGUGUAAACUCAGGAUAUCCUGCGAGCAACGGGUAUUGAGUCUUCACAUGAGGAUCACCCAUGUAGGAGAAGGGAGGUACAAAA	72.6	187		
UAAGUCGAGAAGAUAAUAAUGAAUACAUGAGGAUCACCCAUGUAGGAUAUGCAGUGGAAUACACUGCAGAAGGACAUACUCGAC	14.3	16.9		
AUAUGAGAAGCAGGAUAUGUGAAAAAAAAACAUACAGAAGGGUUUAUGGAAAAACAUGAGGAUCACCCAUGUUCUUUGUGAUGA			33.5	32.4
GCAGGUUAAGUAAGGAUAUACCUCUGGAAACAGAGGUAGAAGGUACAUGAGGAUCACCCAUGUUUCUCUUCUGC	17.3	45.7		
ACAUGAGGAUCACCCAUGUGUACAUAGGAUAUUGAUGAUUAUGGUUUAAGAAAAGUAAUUGCCCACAAGAAGGAUGCCUCAUCU			36.5	27.7
UAGGGUGUACGAGGAUAUGGGCAUUGGUGGAUCUCAGAAGGCGUAUACGCGCGCAGACAUGAGGAUCACCCAUGUACCCGGCUU			62.8	23.6
UUUUCUCGUGAGAAGGACAUGAGGAUCACCCAUGUAGGAUAUCGUGGGAGACAGGAAUUGAAUCUUCGGAUUCAAUUCCUGUCU			104	8.82
CUUUUGUGAGGAUAUUAGUAGUAAAUGAUUAAAAUUAUUACUGAGAAGGCACAUGAGGAUCACCCAUGUUCCUC	45.1	655		
AAAGUGUUAGGAUAUGUGAAGGCGUCUGAUAGACGAGGCCUGCAGAAGGGACAUGAGGAUCACCCAUGUAAAAA	56.8	26		
CCCGUGUUAGGAUAUACGGCACACCCGCCAGCGGGUAUAUAGUAGAAGGAACAUGAGGAUCACCCAUGUAUAGC	16.1	46.6		
UAGAAGUCAGGAUAUGCAUGGCGGGACUUGCGUCGUGGCGUGCAGAAGGGACAUGAGGAUCACCCAUGUAAAGC	49	43		
AAAUUCAGAGGAUAUGCGCAUAGAUAAGACUUUUUUUCUUAACAUGAGGAUCACCCAUGUAGAAGGCUGUAAUA	18.4	16.7		
CGCUAGGAUGGGUCUAAUGGACCUCAGGAUAUGCUUGUACAUGAGGAUCACCCAUGUAAUAUUGUGCAGAAGGGAGGAUCCACG			18.9	6.56
CGCUACUACCAGAAGGACAUGAGGAUCACCCAUGUAGGAUAUGGGUUACAAGUACCAGUGUAGAGAAACUACGCUACAGUAGCG			29.8	8.3
ACAUGAGGAUCACCCAUGUUAAGCGAGGAUAUUUCACUGCACAUGAGGUUCGCCCAUGUCCUGCGGAAGAAGGUGCGAAUAAUU			33.4	17.1
CCCACGAAAGUCGAACGAUGUAGGAGAAGGACAAUAACAUGACAUGAGGAUCACCCAUGUGCCAUGUAGGAUAUCCUACAUGGG	7.86	7.78		
AAGCCUCUUGUCAGGAUAUCUGUCGGUCCUCCAAGAGAGAAGGGACAUGAGGAUCACCCAUGUAAGCCCAGGGA	16.1	27.9		
AGAUGGCGAGGAUAUACAUGAGGAUCACCCAUGUGAGAGAAAAGAGUGAGGAAGAAAAGUAGAAGGCGCUGUCA	80.6	130		
GUAGUGUAUGUAGGAUAUGUGAAGGAAACCUUUACAGAAGGACAUGAGGAUCACCCAUGUAUUACAGUCAGCAAUCUGACUGUU	28.4	107		

Sequence	apparent Kd [1] [nM]	apparent Kd [2] [nM]	apparent Kd [3] [nM]	apparent Kd [4] [nM]
CCCAGCUAUGUGAGGAUAUUCACAUCGAUGGUAGUGAAGAAGGCACAUGAGGAUCACCCAUGUUGGUUGCCGAU	19.4	28.7		
AGCUACGUUUCGUAGCAGUGUCAUCGAGAAGGCUCAGAUACAUGAGGAUCACCCAUGUUAACAUGGGAGGAUAUCGAUGAUACA			65.3	8.4
GUGGUUCGCGAGAAGGGAGCUUAAGGACGCGGCUCAGGAUAUCGUACAUGAGGAUCACCCAUGUGCUGGCAUCUCCAGUGCGUG	118	56.1		
GGGAUCACCGUCAGGAUAUGUGACCGUACUAUCGGGCAGAAGGGACAUGAGGAUCACCCAUGUUGUCGUAGACU	20.7	58.1		
UCUUUAUUUGUGAGGAUAUCGAUAAAAUGGAUUGUCGAGAAGGCACAUGAGGAUCACCCAUGUAUUGAACAGCA	59.2	212		
UAUACAAACGAAGGAUAUGGAUACAUGAGGAUCACCCAUGUAUGUAUGAUGAUCUAGAAAAUGGGCCAGAAGGUCGUGAUUAUU	22.6	62.7		
CGUAUUAAACAAGGAUAUCAUUUGUGUACAAGUUUUACAUGAGGAUCACCCAUGUUAAAUGGUUUUGAGAAGGUGUUUAGAUCG			35.3	25.9
UCAUUUAAUACAGGAUAUGUUAGUAUACAGUAGAUUGGUUAUUACAUAAUAACAGAAGGGUAGAACAUGAGGAUCACCCAUGUA			265	96.2
GUGGCGACUGAGAAGGUACGCAUAAAAGAGAAGUAAGGAUAUCAGUCACAUGAGGAUCACCCAUGUGUUGGAAAGAUCCUUAAA	10.4	37.9		
UGCUAAUUGUAGAAGGGUGACAUGAGGAUCACCCAUGUUCACAUGCGAUUUACGGCGCAUGUUCCACAGGAUAUACAGUUGAGU			342	60.1
GGUGCAUAUGAGAAGGCGAUCAUGAAACAUGAUCGAGGAUAUCAUGUAAACAUGAGGAUCACCCAUGUAUGGGAAUAAUGCACC			112	10.4
AGUGUGUUAGGAUAUCGGAUAUGCUGGAGGAGGUGGAUUUACGAGAAGGAACAUGAGGAUCACCCAUGUAGGAG	37.1	35.6		
GGUGGACAUGAGGAUCACCCAUGUGAGGAUAUCGGCUGGUACGUGUUGGCUGGCAUCUCGAGAAGGCACAUAGU	80.9	180		
CGCUGGUGACAGCAUCCAUCAAAACAUGAGGAUCACCCAUGUAGAAGGCUGUACGGUUACCGUACAGAGGAUAUACAAUGAUGG	7.56	9.75		
CGAUACAUGAGGGUCUCCCAUGACAUGAGGAUCACCCAUGUGCAGGAUAUACGUGUGAUGGUAUAGUAGAAGGGCAGUCUAUGU	70.6	99.9		
AAGGGUACUUUCGGAACGACAUGAGGAUCACCCAUGUAUACUGAGGAUAUCUACUACUAAGGACGGGAGAAGGCAGUGUAAUGU	18	20.3		
AAAACAUGAGGAUCACCCAUGUAAAGAUCGGUUAAUAGAGGUGAGGAUAUACUAAAUUUUGGGUGGUAGAAGGCACUGGGUACA			187	122
AGCUAGUCAGGAUAUGCGUGAAGAAUAAAACAAAUAACAACGCAGAAGGGACAUGAGGAUCACCCAUGUUAGCA	30.7	19.5		
AUAAUGUGAGGAUAUACAUGAGGAUCACCCAUGUAAUUAAAUCGGAGAGCCACAAUUCGUAGAAGGUACAUUUA	22	27.7		

Sequence	apparent Kd [1] [nM]	apparent Kd [2] [nM]	apparent Kd [3] [nM]	apparent Kd [4] [nM]
AAUCCACAUGAGGAUCACCCAUGUCAGGAUAUCGCGCGCGCGUUUUCGGUCUUUCGCGCGAGAAGGGACGACUG	16.1	18.8		
ACAUGAGGAUCACCCAUGUUAAACGAGGAUAUAUGACUGCACAUGAGGUUCACCCAUGUUCUGCCGUAGAAGGUGUAAAUAAUU			43.3	42.8
GGGCCCGGAGGAUAUACAUGAGGAUCACCCAUGUAUGUGUGUGUUAUUGCGCGCGCGUGUAGAAGGCCGGGCCC	19.9	80.2		
GCCUAACAUGAGGAUCACCCAUGUAGUGGGUUGUUAGGAUAUGGGCGGCGUAACGCUGCACCAGAAGGAAUAGAAG			865	504
UGGUCAUGAUCAGGAUAUUAACAUGGGCUACAUUAAGAAGGGAUAGUGAGAUACGAACUGAAACAUGAGGAUCACCCAUGUGUU			170	107
GCCUUAUCCGUCAGGAUAUACAGCCGCUAGUUGUUGUAGAAGGGACAUGAGGAUCACCCAUGUACGUACCAUUG	20.3	30.7		
UGUUGUAUUACAGGAUAUCUAUUAGUUUUAGUUAGAGAAGGGUAUUCACAUGAGGAUCACCCAUGUAUAUACGAGGAAGUUGUG			44.1	49.1
AUGUUUAAUGCAGGAUAUGAUUAACAUGAGGAUCACCCAUGUGGUGUUGUGAGUAAGGAGAGUGAUCAGAAGGGCAUUUUUUUU			592	540
CGUGUUUAUGUGAGGAUAUUAUCAAGCUGAUUGUGUAAGAAGGCACAUGAGGAUCACCCAUGUGGCGAUUCCGC	34.2	215		
GGAAAACAUGAGGAUCACCCAUGUGAGGAUAUCGAUGUCCAAAAAAAGGUGCGGGACUCGAGAAGGCACUUGGA	55.6	47		
UUUACGGGAGGAUAUACAUGAGGAUCACCCAUGUAACGGUGUGUAAUAUAUAUUGCGUGUAGAAGGUUUGUGGG	79.3	78.6		
CACUGCAAUGUAGGAUAUCGACUGGAUAACAGUCGAGAAGGACAUGAGGAUCACCCAUGUCAUCCUAAUAAUAAAUAAGCAGUG	15.3	19.1		
GUCGGAAACGACAAAAGUAGCAUAGGAGAAGGUUCAUUAAACAUGAGGAUCACCCAUGUAAUUGGGAAGGAUAUCCUAUGCUAC			16.2	9.16
GCGGCUAAUGCAGGAUAUCGGCGCGUGUAGCGCCGAGAAGGGCACAUGAGGAUCACCCAUGUGAUCAAUCAAUGUUAAUGCCGC	8.68	45.6		
AAUAACAGAGGAUAUACUAUUUUAUGUGUUUGUUGUUUUGAACAUGAGGAUCACCCAUGUAGAAGGCUGAUUGA	42.6	45.3		
GGUUGGCGAGGAUAUACAUGAGGAUCACCCAUGUGGUCCUGUGGCUGAUCUUGCCUUUGUAGAAGGCGCGAAUC	25.4	103		
CUGAGGUCAGGAUAUGCAUGGCGGGACUUGCGUCGUGGCGUGCAGAAGGGACAUGAGGAUCACCCAUGUGGAGA	88.5	203		
CUUUUGUGAGGAUAUCAUUAGUAAAAAAAUAAAAUUACUACUGAGAAGGCACAUGAGGAUCACCCAUGUUCCUC	35.5	233		

Reference: the EternaBench riboswitch data
